Source: PubChem (several laboratories)
PHOSPHO1 inh – PubChem AID 1565; 1.1% of 290,000 active; Phosphoethanolamine/phosphocholine phosphatase (Homo sapiens), Q8TCT1; recombinant PHOSPHO1, absorbance phosphatase assay; inhibition, % at 13.3 µM; in the data active means inhibition above about 60%
Target sequence (Q8TCT1 whole entry, looked up): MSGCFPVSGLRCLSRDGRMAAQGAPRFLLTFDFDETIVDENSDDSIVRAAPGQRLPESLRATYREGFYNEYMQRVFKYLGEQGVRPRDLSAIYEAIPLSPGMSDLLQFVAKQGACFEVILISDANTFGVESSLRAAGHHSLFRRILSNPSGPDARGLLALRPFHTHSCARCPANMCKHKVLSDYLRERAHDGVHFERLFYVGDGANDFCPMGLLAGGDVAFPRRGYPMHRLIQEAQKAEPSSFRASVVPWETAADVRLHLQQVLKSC
UBC9 SUMO inh – inhibitors of in vitro SUMOylation cascade, primary screen, biochemical, HTRF, uHTS. SUMO-conjugating enzyme UBC9 (Homo sapiens), P63279. HTRF SUMOylation assay, SAE1/SAE2 + UBC9. inhibition, % at 35 µM. 0.36% of 290,000 active. AID 2006, 2009; in the data active means inhibition above about 50%, passing the limit was not always enough
Target sequence (P63279 whole entry, looked up): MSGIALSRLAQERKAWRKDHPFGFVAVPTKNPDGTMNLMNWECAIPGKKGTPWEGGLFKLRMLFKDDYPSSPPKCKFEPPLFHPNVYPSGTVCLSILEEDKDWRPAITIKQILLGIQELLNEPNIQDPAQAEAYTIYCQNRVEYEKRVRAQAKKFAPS
HCV NS3 hel inh – inhibitors of HCV NS3 helicase, primary screen, biochemical, Cy5 molecular beacon fluorescence. Hepatitis C virus NS3 helicase. NS3 helicase DNA unwinding. inhibition, % at 10.9 µM. 0.56% of 290,000 active. AID 1800, 2009;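 active means inhibition above the mean of all tested compounds plus 3 SD, set per campaign, cut at about 35% in these data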;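 further: 0% = DMSO wells and 100% = thioflavine S control wells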
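System: Hepatitis C virus NS3 helicase domain fragment enzyme | Reagent: Annealed dual-labelled DNA beacon duplex, ATP-started | Compound dosing: 10.9 µM single point, 0.8% DMSO | Incubation: 1 h reaction at 25 °C, ATP-initiated | Technique: Cy5 fluorescence | Evaluation: Percent inhibition from t60/t0 fluorescence ratio | Benchmarks: Low DMSO, high thioflavine S at 110 µM | Replication: Singlicate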
IMP-1 inhibitor – IMP-1 metallo-beta-lactamase inhibitors, primary screen, biochemical, epi-absorbance readout, Pseudomonas aeruginosa enzyme; purified IMP-1, nitrocefin hydrolysis, epi-absorbance fluorescence; inhibition, % at 5.6 µM; metallo-beta-lactamase IMP-1 (Pseudomonas aeruginosa); 0.45% of 290,000 active; AID 1556, 2009;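 active means inhibition above the mean plus 3 SD of all compounds in the same screening run, cut at about 4.5% in these data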;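 further: 0% = IMP-1 with DMSO and 100% = DMSO wells lacking enzyme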
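Assay system: purified IMP-1; Quantity: IMP-1 0.2 nM before substrate addition; Medium: HEPES buffer pH 7.1 with ZnSO4 and Brij 35; Incubation: 15 min enzyme–compound preincubation, then 25 min nitrocefin reaction, 25 °C; Signal: fluorescence quenching readout, ex 480/em 530 nm; Controls: DMSO with and without IMP-1; Repeats: singlicate testing.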
HCV core dimer – inhibitors of HCV core protein dimerization, primary screen, biochemical, TR-FRET, high-throughput | TR-FRET GST/Flag-core106 dimerization, 1536-well | 0.33% of 300,000 active | inhibition, % at 5 µM;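 active means inhibition above the mean of all tested compounds plus 3 SD, set per screening campaign, cut at about 45% in these data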
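Test system: GST/Flag-tagged HCV core106 proteins; Medium: KF-containing HEPES buffer, pH 7.45, DTT, CHAPS, BSA; Times: compound-protein-antibody incubation 4 h at 22.5 °C; Detection: TR-FRET 671 and 617 nm emission; Benchmarks: wells lacking GST-core106 and wells with excess unlabelled core106.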
VIM-2 inh – VIM-2 metallo-beta-lactamase inhibitors, primary screen, biochemical, epi-absorbance readout, Pseudomonas aeruginosa enzyme. purified VIM-2, nitrocefin hydrolysis, epi-absorbance fluorescence. inhibition, % at 5.6 µM. 0.89% of 290,000 active;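 active means inhibition above the mean of all tested compounds plus 3 SD, cutoff set per screening run, cut at about 7.5% in these data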;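 further: red hydrolysis product quenches plate fluorescence so inhibitors raise well fluorescence; 0% = enzyme with DMSO and 100% = DMSO without enzyme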
* marks the source's active call; other numbers are inactive results. Hits are enriched below; roughly 3.1% of the tested compounds scored in any of these assays.

C=CCOc1ccc(CNn2c(C)n[nH]c2=S)cc1OC was read as PHOSPHO1 inh -105, UBC9 SUMO inh -1, HCV NS3 hel inh 0, IMP-1 inhibitor 0, HCV core dimer -8 and VIM-2 inh -1.
`CSCC[C@H](NC(=O)c1ccc(Cl)c(S(=O)(=O)N2CCCC2)c1)c1nc2ccccc2[nH]1` gave PHOSPHO1 inh 98*, UBC9 SUMO inh 8, HCV NS3 hel inh -7, IMP-1 inhibitor 2, HCV core dimer 1 and VIM-2 inh -1.
`CCOC(=O)N1CCN(S(=O)(=O)c2ccc(OCC(=O)OC)c(Cl)c2)CC1` gave PHOSPHO1 inh 8, UBC9 SUMO inh -15, HCV NS3 hel inh 10, IMP-1 inhibitor 5.0*, HCV core dimer -1 and VIM-2 inh -1.
Screening O=C(/C=C/c1ccc(-c2ccccc2[N+](=O)[O-])o1)c1ccc(Br)cc1 returned PHOSPHO1 inh 7, UBC9 SUMO inh 13, HCV NS3 hel inh 26, IMP-1 inhibitor 0, HCV core dimer -3 and VIM-2 inh -5.
`O=C(CNC(=O)c1ccccc1F)OCCOc1cccc(Cl)c1` gave HCV core dimer 2.
`COc1ccc([N+](=O)[O-])cc1N/C(=N/S(=O)(=O)c1ccccc1)c1ccccc1` gave PHOSPHO1 inh 38, UBC9 SUMO inh -3, HCV NS3 hel inh 3, IMP-1 inhibitor -4, HCV core dimer 1 and VIM-2 inh -2.
`Cc1c(CC(=O)NCCCC(=O)O)c(=O)oc2cc3occ(-c4ccccc4)c3cc12` gave PHOSPHO1 inh 31, UBC9 SUMO inh 8, HCV NS3 hel inh 19, IMP-1 inhibitor -4, HCV core dimer 10 and VIM-2 inh 0.
Screening CSc1ncccc1C(=O)NNC(=O)c1ccc(NS(=O)(=O)c2cccs2)cc1 returned HCV core dimer 0.
Screening C1=CC2c3ccccc3NC(c3ccncc3)C2C1 (stereo unspecified) returned PHOSPHO1 inh 79*, UBC9 SUMO inh 19, HCV NS3 hel inh 13, IMP-1 inhibitor -2, HCV core dimer 7 and VIM-2 inh 0.
For CN1CCN(CCCNC(=O)c2ccc(CSCc3cccc(Cl)c3)o2)CC1 the results were PHOSPHO1 inh 45, UBC9 SUMO inh 4, HCV NS3 hel inh -29, IMP-1 inhibitor 6.8*, HCV core dimer -2 and VIM-2 inh 0.
COCCNC(=O)c1cn(C)c(=O)c2cc(OC)c(OC)cc12 was read as PHOSPHO1 inh 20, UBC9 SUMO inh 13, HCV NS3 hel inh -6, IMP-1 inhibitor -3, HCV core dimer 0 and VIM-2 inh 2.
COc1ccccc1C(=O)C1CCCN(Cc2cccc3nccnc23)C1 (stereo unspecified) was read as PHOSPHO1 inh 60*, UBC9 SUMO inh 4, HCV NS3 hel inh 2, IMP-1 inhibitor -3, HCV core dimer 6 and VIM-2 inh 1.
For CC1(C)Oc2ccc3ccc(=O)oc3c2/C(=C/N)C1=O the results were PHOSPHO1 inh 73*, UBC9 SUMO inh 23, HCV NS3 hel inh 4, IMP-1 inhibitor -3, HCV core dimer 0 and VIM-2 inh 2.
CSc1ccc(-c2cc(=O)c3ccccc3o2)cc1 was read as PHOSPHO1 inh -3, UBC9 SUMO inh 54*, HCV NS3 hel inh 0, IMP-1 inhibitor -7, HCV core dimer 8 and VIM-2 inh 1.
`COC(=O)C1=C(C(=O)OC)SC(=C2C(=S)C(C)(C)N(C(=O)CC(C)C)c3ccccc32)S1` gave PHOSPHO1 inh 84*, UBC9 SUMO inh -18, HCV NS3 hel inh -1, IMP-1 inhibitor -4, HCV core dimer 4 and VIM-2 inh -2.
`Cc1nn(C)c2ncc(C(N)=O)c(Oc3ccc(Cl)cc3)c12` gave PHOSPHO1 inh 46, UBC9 SUMO inh 18, HCV NS3 hel inh 4, IMP-1 inhibitor -1, HCV core dimer -7 and VIM-2 inh -3.
For O=C(NCc1cn(-c2ccccc2)nc1-c1ccc(F)cc1)c1cccc([N+](=O)[O-])c1 the results were PHOSPHO1 inh 17, UBC9 SUMO inh -23, HCV NS3 hel inh -3, IMP-1 inhibitor 4, HCV core dimer 6 and VIM-2 inh -2.
CCCCC(C(=O)OCC)C(N)Cc1ccc(F)cc1 (stereo unspecified) was read as PHOSPHO1 inh -7, UBC9 SUMO inh 74*, HCV NS3 hel inh -21, IMP-1 inhibitor -2, HCV core dimer -1 and VIM-2 inh -2.
For CNC(=S)N/N=C/c1ccc(-c2cc([N+](=O)[O-])ccc2Cl)o1 the results were PHOSPHO1 inh 8, UBC9 SUMO inh 21, HCV NS3 hel inh -6, IMP-1 inhibitor -2, HCV core dimer 13 and VIM-2 inh -1.
COc1ccc([N+](=O)[O-])c(OC)c1C(=O)NC(=O)Nc1c(F)c(F)c(F)c(F)c1F was read as PHOSPHO1 inh 27, UBC9 SUMO inh 7, HCV NS3 hel inh -4, IMP-1 inhibitor -2, HCV core dimer 2 and VIM-2 inh -1.
Screening CC(C)(C)C(=O)/C=c1\[nH]c(=O)/c(=C\c2ccc(F)cc2)s1 returned PHOSPHO1 inh 19, UBC9 SUMO inh 6, HCV NS3 hel inh 3, IMP-1 inhibitor 1, HCV core dimer 6 and VIM-2 inh -3.
CCSc1nc(N)c2c3c(sc2n1)CN(C)CC3 was read as PHOSPHO1 inh 46, UBC9 SUMO inh 7, HCV NS3 hel inh -6, IMP-1 inhibitor 0, HCV core dimer 5 and VIM-2 inh 8.5*.
`COc1ccc(-c2nn3c(-c4ccccn4)nnc3s2)cc1OC` gave PHOSPHO1 inh -8, UBC9 SUMO inh 10, HCV NS3 hel inh 10, IMP-1 inhibitor -2, HCV core dimer 4 and VIM-2 inh 12*.
Screening N=C(N)c1ccc(/C=C/c2ccc(C(=N)N)cc2O)cc1 returned PHOSPHO1 inh 33, UBC9 SUMO inh 36, HCV NS3 hel inh -16, IMP-1 inhibitor 5.7*, HCV core dimer -16 and VIM-2 inh 4.
`COc1ccc(CC(=O)NNC(=S)Nc2ccc(Br)cc2)cc1` gave PHOSPHO1 inh 98*, UBC9 SUMO inh -78, HCV NS3 hel inh -13, IMP-1 inhibitor -4, HCV core dimer 1 and VIM-2 inh -3.
Screening O=C(Cc1ccccc1)NNC(=S)NC(=O)c1cccs1 returned PHOSPHO1 inh 86*, UBC9 SUMO inh -13, HCV NS3 hel inh 0, IMP-1 inhibitor -2, HCV core dimer -5 and VIM-2 inh -3.
Screening COC(=O)c1cc(NC(=O)Cc2coc3cc(OC)ccc23)cc(C(=O)OC)c1 returned PHOSPHO1 inh 20, UBC9 SUMO inh -15, HCV NS3 hel inh -12, IMP-1 inhibitor -2, HCV core dimer 4 and VIM-2 inh -2.
